This is an account of results in ChEMBL document CHEMBL1123760, “Synthesis and oral antifungal activity of novel azolylpropanolones and related compounds” (1987).

Common to all, as to format: functional
The test system of experiment [1] is Mus musculus. The experiment can be described thus: In vivo activity against subacute systemic murine candidiasis in mice at a daose of 12.5-100 mg/kg dosage range. Value was determined at day 15 after infection. Particulars: 360 h.
The next experiment has as its system Cavia porcellus. The experiment can be described thus: Number of skin sections yielding negative culture / total (48) (percentage) in guinea pig dermatophytosis at dose of 40 mg/kg […]. (Value is from Six skin sections cut out from each treated site). In short, it runs like this:
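Guinea pigs infected with Trichophyton asteroides, four animals each with two lesion sites. Oral 40 mg/kg once daily for 10 days (day 3 to day 12). Read-out is the rate of negative cultures from infected skin sections.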

The subject of another experiment is Aspergillus fumigatus. The experiment can be described thus: In vitro antifungal activity against Aspergillus fumigatus. Summed up:
(§1)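 Broth microdilution MIC in Sabouraud's glucose broth; final inocula 1 × 10^5 cells/mL (yeast) or 1 × 10^5 conidia/mL (mold and dermatophyte).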

The subject of experiment [2] is Candida albicans. The experiment is described as follows: In vitro antifungal activity against Candida albicans. Particulars: Candida albicans; read-out: MIC. Summed up:
as §1

For a further experiment, the system named is Trichophyton benhamiae. The experiment can be described thus: In vitro antifungal activity against Trichophyton asteroides. Summed up:
as §1

For experiment [3], the system named is Candida albicans. The experiment is described as follows: Minimum effective concentration for inhibition of pseudomycelium formation in Candida albicans. Particulars: for minimal effective concentration: Candida albicans, read-out: MEC. Summed up: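 C. albicans KE-2 (clinical isolate) at a final 1 × 10^6 yeast cells/mL in EMEM with 20% calf serum; compounds diluted by the same microtiter system as for MICs. After incubation, wells were Giemsa-stained (5% in phosphate buffer) and read by microscope. MEC is the lowest concentration preventing typical pseudomycelium formation.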

In experiment [4] the test system is Mus musculus. The experiment can be described thus: Ratio of in vivo number of survivors / total infected. The arrangement: reference not given here.
[5] abbreviates: Aspergillus fumigatus, read-out: MIC.
Setting [6] is: Trichophyton benhamiae, read-out: MIC.

The structures appear in SMILES notation. Values after ≈ are worked out from the molar mass of the structure shown. Some results are limits rather than exact numbers.

In the case of `CC(=O)N1CCN(c2ccc(OCC3COC(Cn4ccnc4)(c4ccc(Cl)cc4Cl)O3)cc2)CC1` (stereo not given) [KETOCONAZOLE], the ED50 in the experiment on Mus musculus [1] came to 32.3 mg/kg.

For `O=C(c1ccc(Cl)cc1Cl)C(O)(Cn1cncn1)c1ccc(Cl)cc1Cl` (stereo not given), it took a dose of 32.3 mg/kg to reach the 50% effect level in the experiment with Mus musculus [1] (ED50). The same molecule gave a No. total in the experiment with Cavia porcellus of 27. Besides, the results for the MIC in the experiment with Aspergillus fumigatus (setting [5]), in the experiment with Candida albicans [2] and with Trichophyton benhamiae (setting [6]) were greater than 100 µg/mL, 50 µg/mL (≈ 116 µM) and 0.1 µg/mL (≈ 0.232 µM), respectively. For the same molecule, in the experiment with Candida albicans [3], the minimal effective concentration came to 0.16 µg/mL. The No. of survivors with Mus musculus [4] was found to be 7.

`OC(c1ccc(F)cc1)C(O)(Cn1cncn1)c1ccc(Cl)cc1Cl` (stereo in doubt; 92) returned an ED50 in the experiment with Mus musculus [1] of 25.6 mg/kg. Also, in the experiment on Cavia porcellus, the No. total came to 11. For the same molecule, the values for the MIC in the experiment with Aspergillus fumigatus, with Candida albicans [2] and in the experiment with Trichophyton benhamiae were 25 µg/mL (≈ 65.4 µM), 50 µg/mL (≈ 131 µM) and 0.1 µg/mL (≈ 0.262 µM), respectively. This molecule also showed an MEC with Candida albicans [3] of 0.08 µg/mL. Also, the No. of survivors in the experiment on Mus musculus [4] came out at 8.

Molecule `CC(C)C(=O)C(O)(Cn1cncn1)c1ccc(Cl)cc1` (stereo in doubt; 39) registered an ED50 in the experiment on Mus musculus [1] of 14.7 mg/kg. In addition, the MIC against Trichophyton benhamiae turned out to be 0.1 µg/mL (≈ 0.34 µM).

Turning to `CC(C)C(=O)C(O)(Cn1cncn1)c1ccc(Cl)cc1Cl` (stereo not given), it took a dose of 22.6 mg/kg to reach the 50% effect level in the experiment with Mus musculus [1] (ED50). For the same molecule, the No. total in the experiment with Cavia porcellus was 7. Also, the MIC was 100 µg/mL (≈ 305 µM) in the experiment on Aspergillus fumigatus (setting [5]), 100 µg/mL (≈ 305 µM) with Candida albicans [2] and 0.1 µg/mL (≈ 0.305 µM) with Trichophyton benhamiae (setting [6]). In the experiment with Candida albicans [3], the minimal effective concentration stood at 0.04 µg/mL. Moreover, the No. of survivors with Mus musculus [4] came out at 8.

On to `O=C(c1ccc(Cl)cc1Cl)C(O)(Cn1cncn1)c1ccc(F)cc1` (stereo not given), for which, in the experiment on Mus musculus [1], the ED50 worked out at 20.2 mg/kg. Moreover, the minimal inhibitory concentration (MIC) in the experiment on Aspergillus fumigatus (setting [5]) is greater than 100 µg/mL; in the experiment on Candida albicans [2], 100 µg/mL (≈ 263 µM); in the experiment on Trichophyton benhamiae (setting [6]) it was 0.1 µg/mL (≈ 0.263 µM). For the same molecule, the minimal effective concentration in the experiment with Candida albicans [3] was 0.31 µg/mL. Also, in the experiment with Mus musculus [4], the No. of survivors is reported as 8.

On to `CCCC(=O)C(O)(Cn1cncn1)c1ccc(Cl)cc1` (stereo not given), for which the MIC in the experiment with Aspergillus fumigatus (setting [5]) was 12.5 µg/mL (≈ 42.6 µM); in the experiment on Candida albicans [2], 100 µg/mL (≈ 340 µM); in the experiment on Trichophyton benhamiae (setting [6]) it was 0.1 µg/mL (≈ 0.34 µM). In the experiment with Candida albicans [3], the minimal effective concentration stood at 0.08 µg/mL. In the experiment with Mus musculus [4], the No. of survivors is listed as 0.

Regarding `CCCC(O)(Cn1cncn1)C(=O)c1ccc(Cl)cc1Cl` (stereo not given), the MIC in the experiment on Aspergillus fumigatus (setting [5]) was 50 µg/mL (≈ 152 µM); with Candida albicans [2], greater than 100 µg/mL; in the experiment on Trichophyton benhamiae (setting [6]) it was 0.4 µg/mL (≈ 1.22 µM). Further, the minimal effective concentration with Candida albicans [3] worked out at 1.25 µg/mL. In addition, the No. of survivors in the experiment on Mus musculus [4] turned out to be 1.

Consider `O=C1O[C@H](c2ccccc2)[C@@](Cn2cncn2)(c2ccc(Cl)cc2Cl)O1`, for which the MIC in the experiment with Aspergillus fumigatus (setting [5]) was greater than 100 µg/mL; in the experiment on Candida albicans [2], 100 µg/mL (≈ 256 µM); in the experiment on Trichophyton benhamiae (setting [6]), 0.16 µg/mL (≈ 0.41 µM). Moreover, the minimal effective concentration in the experiment on Candida albicans [3] was 0.16 µg/mL. In addition, the No. of survivors in the experiment with Mus musculus [4] amounted to 0.

Regarding `O=C(c1ccc(Cl)cc1Cl)C(O)(Cn1cncn1)c1ccc(Cl)cc1` (stereo not given), the values for the MIC in the experiment with Aspergillus fumigatus (setting [5]), in the experiment with Candida albicans [2] and in the experiment with Trichophyton benhamiae (setting [6]) were greater than 100 µg/mL, 100 µg/mL (≈ 252 µM) and 0.1 µg/mL (≈ 0.252 µM), respectively. In the experiment with Candida albicans [3], the minimal effective concentration came to 0.31 µg/mL. The No. of survivors with Mus musculus [4] worked out at 8.

For the molecule `O=C(c1ccc(Cl)cc1Cl)C(O)(Cn1ccnc1)c1ccc(Cl)cc1` (stereo not given), the MIC in the experiment with Aspergillus fumigatus (setting [5]) is 25 µg/mL (≈ 63.2 µM); in the experiment on Candida albicans [2], 25 µg/mL (≈ 63.2 µM); in the experiment on Trichophyton benhamiae (setting [6]), 0.1 µg/mL (≈ 0.253 µM). The minimal effective concentration with Candida albicans [3] was 2.5 µg/mL. Further, the No. of survivors in the experiment on Mus musculus [4] is on record as 0.

Turning to `Clc1ccc([C@@]2(Cn3cncn3)OCO[C@@H]2c2ccc(Cl)cc2Cl)cc1`, the MIC with Aspergillus fumigatus (setting [5]) was greater than 100 µg/mL; with Candida albicans [2], greater than 100 µg/mL; with Trichophyton benhamiae (setting [6]), 0.1 µg/mL (≈ 0.243 µM). The minimal effective concentration with Candida albicans [3] came out at 0.31 µg/mL. In addition, in the experiment on Mus musculus [4], the No. of survivors stood at 0.

Take `CC(C)CC(=O)C(O)(Cn1cncn1)c1ccc(Cl)cc1Cl` (stereo not given): the MIC was 100 µg/mL (≈ 292 µM) with Aspergillus fumigatus (setting [5]), 100 µg/mL (≈ 292 µM) in the experiment on Candida albicans [2] and 0.1 µg/mL (≈ 0.292 µM) in the experiment with Trichophyton benhamiae (setting [6]). Besides, the minimal effective concentration with Candida albicans [3] was 0.02 µg/mL. Besides, in the experiment with Mus musculus [4], the No. of survivors was 0.

As for `CC(C)C(=O)C(O)(Cn1ccnc1)c1ccc(Cl)cc1Cl` (stereo not given), the MIC was greater than 100 µg/mL in the experiment with Aspergillus fumigatus (setting [5]), greater than 100 µg/mL in the experiment with Candida albicans [2] and 0.1 µg/mL (≈ 0.306 µM) with Trichophyton benhamiae (setting [6]). In the experiment with Candida albicans [3], the minimal effective concentration is 0.04 µg/mL. The No. of survivors with Mus musculus [4] is given as 1.

Consider `CC(C)[C@H]1OCO[C@]1(Cn1cncn1)c1ccc(Cl)cc1`, for which the results for the MIC in the experiment on Aspergillus fumigatus (setting [5]), in the experiment with Candida albicans [2] and in the experiment on Trichophyton benhamiae (setting [6]) were 100 µg/mL (≈ 325 µM), greater than 100 µg/mL and 0.2 µg/mL (≈ 0.65 µM), respectively. Moreover, the minimal effective concentration with Candida albicans [3] is 0.04 µg/mL. In addition, the No. of survivors in the experiment with Mus musculus [4] was 7.
